High-throughput results: PubChem BioAssay, The Scripps Research Institute Molecular Screening Center
Compounds with a hit are over-represented: about 4.3% of the library has one in this group of screens.
OX1R antag-1: OX1R (HCRTR1) antagonists, primary screen, fluorescence, CHO/OX1R cells, Fluo-8 calcium, orexin A; Orexin/Hypocretin receptor type 1 (Homo sapiens), O43613; inhibition, % at 5 µM; 330,000 tested, 0.43% active; Fluo-8 calcium fluorescence;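 active = inhibition above its plate's threshold, mean inhibition of all tested compounds on the plate plus 3 SD, cut at about 37% in these data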;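 note: 0% = orexin A challenge wells and 100% = SB-334867-A antagonist wells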
CHO parental Ca: ATP-evoked calcium signal inhibitors, parental CHO, primary screen, counter-screen for OX1R antagonist project, cell-based, fluorescence, Fluo-8 calcium dye. 330,000 tested, 0.63% active. inhibition, % at 5.6 µM. parental CHO-K1, ATP-induced calcium, Fluo-8 fluorescence;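 active = inhibition above that plate's mean sample inhibition plus 3 SD, cut at about 26% in these data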;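 note: 0% = ATP-challenged DMSO wells and 100% = DMSO wells without ATP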
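Test system: untransfected parental CHO cell line; also added: ATP stimulus; dosing: 5.6 µM, single dose; signal: calcium-sensitive Fluo-8 fluorescence; measure: percent inhibition of ATP-evoked calcium rise, normalized to controls; benchmarks: low control ATP plus DMSO, high control DMSO only; replication: one well per compound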
OX1R antag-2: antagonists of human orexin 1 receptor (OX1R); Orexin/Hypocretin receptor type 1 (Homo sapiens), O43613; OX1R-expressing cells, FRET antagonist read-out; 330,000 tested, 1.8% active; AID 485270, 2010; inhibition, % at 6.6 µM; in the data active = inhibition mostly above about 38%, no sharp cut-off; inactive = mostly below about 40%;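 note: 0% = agonist challenge alone and 100% = reference antagonist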
TAAR1 antag: human TAAR1 antagonists, primary screen, Fluo-8 calcium fluorescence, CHO RD-HGA16 cells | antagonist | 360,000 tested, 1.5% active | Trace amine-associated receptor 1 (Homo sapiens), Q96RJ0 | inhibition, % at 3 µM;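 active = inhibition above a per-plate cutoff, the mean inhibition of test compounds on that plate plus 3 SD, cut at about 49% in these data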;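 note: 0% = DMSO plus EC80 beta-PEA response and 100% = DMSO alone without agonist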
Target sequence (Q96RJ0 whole entry, looked up): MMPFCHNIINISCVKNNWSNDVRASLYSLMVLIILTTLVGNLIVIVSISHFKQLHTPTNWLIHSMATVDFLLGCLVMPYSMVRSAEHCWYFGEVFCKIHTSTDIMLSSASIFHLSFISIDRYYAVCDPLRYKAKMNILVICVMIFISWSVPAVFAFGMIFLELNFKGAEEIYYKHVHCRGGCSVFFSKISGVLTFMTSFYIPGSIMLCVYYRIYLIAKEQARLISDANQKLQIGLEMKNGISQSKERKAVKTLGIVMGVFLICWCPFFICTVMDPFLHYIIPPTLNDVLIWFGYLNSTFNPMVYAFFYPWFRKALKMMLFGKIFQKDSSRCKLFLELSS
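Test system: CHO RD-HGA16 cells bearing hTAAR1 | Reagent: β-PEA, EC80 | Compound dosing: 3 µM, single point | Schedule: Dye loading 75 min at 37 °C, then 30 min room temperature | Signal: Calcium fluorescence with Fluo-8 | Evaluation: Percent inhibition of PEA-evoked calcium signal, max/basal emission ratio | Control set: DMSO-only wells and EC80 β-PEA-stimulated wells | Repeats: Singlicate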
TAAR1 ag: human TAAR1 agonists, primary screen, Fluo-8 calcium fluorescence, CHO RD-HGA16 cells. 360,000 tested, 0.99% active. vehicle wells 0%, saturating PEA agonist 100%. Trace amine-associated receptor 1 (Homo sapiens), Q96RJ0. activation, % at 3 µM;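 active = activation above the mean activation of all test compounds in the run plus 3 SD, cut at about 38% in these data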
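System: CHO-derived RD-HGA16 cells with stable Gα16 and human TAAR1. Times: 17-24 h plating, Fluo-8 75 min 37 °C, 30 min RT. Measured by: calcium-sensitive Fluo-8 signal, excitation 470-495, emission 515-575 nm. Read-out basis: % activation relative to PEA EC100 response. Control set: DMSO and PEA EC100. Repeats: no replicates (n 1).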
GalR3 antagonist: GalR3 antagonists in HEK293 cells, primary screen, cell-based, fluorescence readout. inhibition, % at 3 µM. AID 651719, 2012. HEK293 GalR3-CNG cAMP membrane potential fluorescence; galR3 body fused to GalR1 C-terminus. 360,000 tested, 0.44% active. Galanin receptor type 3 (Homo sapiens), O60755;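 active = inhibition above the screen-wide average plus 3 SD, cut at about 13% in these data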;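 note: forskolin and galanin both at EC90 stimulate the cells; cAMP rise reported by CNG channel membrane potential dye signal; 0% = forskolin plus galanin with DMSO and 100% = forskolin alone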
Target sequence (O60755 1-299 limits assumed): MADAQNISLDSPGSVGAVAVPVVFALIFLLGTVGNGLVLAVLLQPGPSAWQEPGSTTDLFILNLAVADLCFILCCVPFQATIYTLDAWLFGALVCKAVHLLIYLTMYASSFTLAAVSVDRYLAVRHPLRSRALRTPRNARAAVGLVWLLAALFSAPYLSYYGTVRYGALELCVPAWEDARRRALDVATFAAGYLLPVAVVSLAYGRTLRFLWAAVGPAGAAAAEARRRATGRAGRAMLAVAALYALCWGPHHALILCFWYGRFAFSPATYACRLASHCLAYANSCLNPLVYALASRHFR
OX1R HTRF conf: OX1R (HCRTR1) antagonists, confirmation, cell-based, HTRF; shares compounds with OX1R antag-2; OX1R-expressing cells, HTRF antagonist assay; inhibition, % at 6.6 µM; 1,800 tested, 49% active; in the data active = inhibition above about 55%;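 note: CHO cells expressing OX1R stimulated with orexin A at about EC80; 0% = agonist challenge alone and 100% = reference antagonist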
CHO-K1 HTRF cnt: signal inhibition in parental CHO-K1 cells, counter-screen for OX1R antagonist project, cell-based, HTRF | AID 493232, 2011 | inhibition, % at 6.6 µM | HTRF counterscreen | 1,800 tested, 48% active | shares compounds with OX1R antag-2; in the data active = inhibition above about 17%;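 note: 0% = agonist challenge with vehicle and 100% = vehicle alone without agonist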
Numbers without * were called inactive; . = no result given.

SMILES	OX1R antag-1	CHO parental Ca	OX1R antag-2	TAAR1 antag	TAAR1 ag	GalR3 antagonist	OX1R HTRF conf	CHO-K1 HTRF cnt
CC(C)CC(=O)Nc1cccc(-c2nc3ccccc3o2)c1	-24	-5	24	9	15	0	.	.
O=C(NCC(O)CO)c1csc(Nc2cccc3ccccc23)n1 (stereo not drawn)	-24	-4	-2	-20	8	-2	.	.
O=C(CSc1nnc(NC(=O)c2c(F)cccc2F)s1)NCc1ccccc1	-4	-11	14	6	-1	-9	.	.
CCCN(C(=O)COC(=O)COc1c(C)cccc1C)c1c(N)n(Cc2ccccc2)c(=O)[nH]c1=O	6	-4	22	-17	0	-4	.	.
COc1ccc(-c2sc3ccccc3c2/C=C/c2ccncc2)cc1	-4	-30	26	-24	12	-4	.	.
O=[n+]1c2c(n([O-])c3cc(F)c(F)cc31)CCCC2	-15	-11	129*	24	0	-2	39	77*
COc1cccc(C(=O)NC2CC3CCCC(C2)N3CC(=O)Nc2ccccc2C(F)(F)F)c1 (stereo not drawn)	8	-19	90*	27	-1	-11	89*	6
CCC(=O)NC1=C(Nc2ccc(N)cc2)C(=O)c2ccccc2C1=O	-18	-18	82*	-25	-2	-10	71*	121*
CCOCCCn1c(=NC(=O)c2cccnc2)c(C(=O)OCC)cc2c(=O)n3ccccc3nc21	-35	-20	111*	11	5	-1	57*	59*
COc1ccc(Br)cc1/C=N/NC(=O)c1cc(OC)c(OC)c(OC)c1	3	-10	3	14	6	-5	.	.
Cc1ccc(N2C(=O)c3ccc(C(=O)NCCN4CCOCC4)cc3C2=O)cc1	-12	-6	82*	4	8	-2	51	44*
O=C1N=C(N2C=CC(=C3C=CNC=C3)C=C2)/C(=C/N=NC(=O)c2ccccc2O)S1	-11	-12	108*	-9	0	4	68*	109*
Cc1nn(-c2ccccc2)c(Cl)c1/C=N/NC(=O)c1ccc(CNc2ccccc2)o1	0	4	36	5	0	1	.	.
CN(CCO)c1cc(N2CCC3(CC2)OCCO3)c2nonc2c1[N+](=O)[O-]	-4	7	129*	-4	8	-1	60*	56*
CCc1nc2ccc(C(=O)Nc3cccc(C(C)=O)c3)cc2nc1CC	1	-19	81*	3	5	-7	33	5
O=C(Nc1cc(F)cc(F)c1)c1ccc(NCCCN2CCCCCC2)c([N+](=O)[O-])c1	-17	-7	86*	-24	-2	-4	43	39*
COc1ccc(NC(=O)C2CCCCN2S(=O)(=O)c2ccc(F)cc2)cc1 (stereo not drawn)	-17	-11	87*	1	-1	-2	42	10
O=C(c1cc([N+](=O)[O-])cc([N+](=O)[O-])c1)N(c1ccccn1)c1ccccn1	5	8	103*	11	2	-1	49	72*
CC(C)C[C@H](NC(=O)C1CCCC1)C(=O)N1CCC[C@H]1C(=O)NCc1ccccc1	.	.	.	-32	0	-7	.	.
Cc1ccccc1NC(=O)CSc1nnc2ccc(-c3ccncc3)nn12	-18	-14	79*	-41	1	-3	30	36*
O=C(NCc1ccco1)Nc1ccc2nsnc2c1	-15	-3	96*	24	3	2	25	1
N#Cc1cc2c(=O)n3ccccc3nc2n(Cc2ccco2)c1=NC(=O)c1ccco1	-16	-11	77*	-11	0	0	47	42*
CCOC(=O)C(=O)N=Nc1c(O)[nH]c2ccccc12	-1	2	91*	3	0	-11	46	53*
CC(=O)Nc1ccc2c3c(cccc13)C(=O)N(c1ccccc1)C2=O	-13	1	110*	7	-1	-8	41	63*
NC(=O)c1c(NC(=O)c2ccccc2)sc2c1CCC2	14	-20	89*	-38	-2	-2	84*	3
SMILES	OX1R antag-1	CHO parental Ca	OX1R antag-2	TAAR1 antag	TAAR1 ag	GalR3 antagonist	OX1R HTRF conf	CHO-K1 HTRF cnt
CCCCC1(C(=O)OC)NC(c2ccc(O)cc2)C2C(=O)N(c3ccccc3)C(=O)C21 (stereo not drawn)	-16	-7	-1	-5	5	-10	.	.
CC(=O)NC1=C(NC2CCS(=O)(=O)C2)C(=O)c2ccccc2C1=O (stereo not drawn)	-4	-7	141*	1	5	1	69*	94*
O=C(/C=C/c1ccc(Cl)c([N+](=O)[O-])c1)NCc1cccnc1	-7	-2	53	4	8	-1	.	.
CCN(c1ccccc1)S(=O)(=O)c1ccc(Cl)c(NC(=O)CN(C)Cc2cccc(F)c2)c1	.	.	.	6	1	-5	.	.
CCO[C@H]1c2c(ccc3ccc(=O)oc23)OC(C)(C)[C@H]1O	-7	-5	-2	-5	10	-1	.	.
CC1CCCCN1C(=O)Cn1cnc2cc([N+](=O)[O-])ccc2c1=O (stereo not drawn)	-10	-13	123*	-32	2	7	81*	86*
O=C(NNC(=O)c1ccc([N+](=O)[O-])o1)c1ccccc1	-5	-7	136*	-8	8	2	59*	64*
CC1(c2ccc(Cl)cc2)NC(=O)N(CC(=O)N2CCN(C(=O)c3cccs3)CC2)C1=O (stereo not drawn)	.	.	.	-6	0	-5	.	.
O=C(NNCc1ccccc1)c1ccccn1	.	.	.	4	0	-3	.	.
CN1CCc2c(sc(NC(=O)C3CCCCC3)c2C(N)=O)C1	-9	1	3	-6	1	.	.	.
COCCNC(=O)C(c1ccc(F)cc1)N(Cc1ccccc1)C(=O)CCC(=O)Nc1nccs1 (stereo not drawn)	16	-13	78*	13	1	-8	80*	1
NS(=O)(=O)c1ccc(N=Cc2c(O)c3ccccc3oc2=O)cc1	-15	-5	77*	-4	1	-3	21	-11
Cn1cnnc1SCc1ccc(C(=O)N=Nc2c(O)n(C)c3ccccc23)cc1	-15	-19	139*	-5	6	-11	54	62*
